CSN inh = blocks human CSN-mediated cullin deneddylation | Q92905 | Purified CSN, SCF-Nedd8-OG deneddylation, fluorescence polarization | inhibition, % at 12.5 µM | actives 0.38% (n = 360,000);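 active = pattern-corrected inhibition above about 35%, with an unprinted fluorescence ratio check between 0.5 and 1.5, limit read from the data, passing the limit was not always enough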;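 also: 0% = enzyme with substrate and 100% = substrate without enzyme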
Target sequence (Q92905 whole entry, looked up, one chain of several): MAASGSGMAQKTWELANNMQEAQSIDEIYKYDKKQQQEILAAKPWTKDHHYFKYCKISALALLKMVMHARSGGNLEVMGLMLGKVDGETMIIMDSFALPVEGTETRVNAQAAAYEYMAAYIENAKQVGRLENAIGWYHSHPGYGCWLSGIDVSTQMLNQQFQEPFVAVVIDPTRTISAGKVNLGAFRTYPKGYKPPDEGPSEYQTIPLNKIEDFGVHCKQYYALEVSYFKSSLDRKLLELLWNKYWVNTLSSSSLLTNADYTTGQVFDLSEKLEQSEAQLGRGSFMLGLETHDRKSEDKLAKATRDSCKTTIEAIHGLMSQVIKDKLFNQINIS
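Assay system: purified human Csn5 enzyme expressed in HEK293T cells; measure: % inhibition; also added: SCFSkp2-Nedd8OG substrate at 10 nM final; technique: fluorescence polarization; times: reaction 90 min, room temperature; medium: Tris buffer pH 7.5, NaCl, DTT, Tween-20, trehalose, ovalbumin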
LEDGF integ inh = blocks HIV-1 LEDGF/p75-dependent DNA integration | TR-FRET IN-LEDGF/p75 DNA integration, Eu/Cy5 | inhibition, % at 3.7 µM | actives 0.64% (n = 370,000) | AID 743269;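 active = inhibition above the screen-wide mean plus 3 SD, cut at about 13% in these data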;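 also: signal is the Cy5 over europium emission ratio at 671 and 618 nm; 0% = plate median of compound wells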
UHRF1 MBD2 ctr = human UHRF1 methylated DNA binding inhibitors. Q96T88. UHRF1 binding to methylated oligo, TR-FRET. inhibition, % at 4.4 µM. actives 0.75% (n = 370,000); in the data active = inhibition above about 21%;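 also: UHRF1 SRA domain binding a hemimethylated CpG hairpin DNA probe; 0% = median of test compound wells and 100% = reference inhibitor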
rCAG binder = binds r(CAG) RNA repeats; r(CAG) RNA repeat, TO-PRO-1 dye displacement fluorescence; inhibition, % at 3 µM; actives 1.3% (n = 370,000); AID 651821;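 active = inhibition above the plate cutoff, the mean of all test compounds on that plate plus 3 SD, cut at about 35% in these data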;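 also: 0% = DMSO alone and 100% = 100 µM mitoxantrone as full dye displacement; higher means more dye released from RNA so lower well fluorescence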
MBD2 inh = inhibitors of human MBD2 binding to methylated oligonucleotide | Q9UBB5 | TR-FRET | inhibition, % at 4.4 µM | actives 0.31% (n = 370,000) | AID 686964; in the data active = inhibition above about 13%
ATG4B inh = ATG4B (human) cysteine protease inhibition. ATG4B cleavage of LC3-PLA2, NBD-HPC fluorescence, 1 h. AID 504462. inhibition, % at 8.33 µM. actives 0.51% (n = 340,000); in the data active = inhibition above about 40%
ATG4B confirm = confirmation of human ATG4B inhibitors; actives 92% (n = 320); inhibition, % at 8.33 µM; ATG4B protease fluorescent substrate cleavage assay; shares compounds with ATG4B inh; in the data active = inhibition above about 39%
PLA2 ctr = inhibits human PLA2, flagging false ATG4B inhibitors; shares compounds with ATG4B inh; inhibition, % at 8.33 µM; actives 66% (n = 1,600); purified PLA2, NBD-C6-HPC fluorescence, 45 min; in the data active = inhibition above about 50%
Target sequence (P04054 whole entry, looked up): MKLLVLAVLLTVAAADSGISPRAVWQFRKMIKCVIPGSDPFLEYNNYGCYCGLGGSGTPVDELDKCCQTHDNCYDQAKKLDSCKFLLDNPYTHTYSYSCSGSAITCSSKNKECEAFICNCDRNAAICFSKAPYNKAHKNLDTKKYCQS
* marks the source's active call; other numbers are inactive results; . = no result shown. Rows were chosen to be rich in hits. Some 3.1% of all compounds tested hit in one or more screens of this group.

SMILES	CSN inh	LEDGF integ inh	UHRF1 MBD2 ctr	rCAG binder	MBD2 inh	ATG4B inh	PLA2 ctr	others
O=C1NC(c2ccccc2)=N/C1=C/c1ccco1	1.3	11.1	3.2	6.4	-1.8	-9.8	.
CCc1nc(N2CCN(Cc3ccc4c(c3)OCO4)CC2)c2oc3ccccc3c2n1	-1.3	1.2	-2.4	6.3	5.5	49.3*	70.2*
N#Cc1ccc(S(=O)(=O)N2CCCc3nc(-c4ccc(F)cc4)ccc32)cc1	.	-0.3	-0.1	2.6	1.3	.	.
Cc1ccc(CNS(=O)(=O)c2ccc(C(C)(C)C)cc2)n1C	1.6	-0.3	-1.9	4.2	5.7	86.3*	89.2*
N#CC1=C(N)OC2=C(C(=O)CC(c3ccco3)C2)C1c1ccc(OCc2c(F)cccc2Cl)cc1 (stereo unspecified)	33.4	4.3	-1.2	13.1	-1.8	87.1*	89.3*
S=c1[nH]nc(COc2ccccc2)n1Cc1ccccc1	5.2	-0.8	-0.4	1.9	-1.3	2.8	.
COC(=O)C1=C(C(=O)OC)C2CCCC1C1N=NN(c3ccccc3)C21 (stereo unspecified)	.	-2.3	1.0	0.2	3.6	.	.
CCn1cc(C(=O)OCC(=O)c2cc(C)n(-c3ccccc3F)c2C)c(=O)c2ccc(C)nc21	7.9	0.8	1.4	-3.6	-6.9	71.4*	74.8*
Cc1ccc(-n2c(SCc3cn4ccsc4n3)nc3ccccc3c2=O)cc1	0.3	-2.5	1.5	9.1	-1.4	74.1*	79.0*
COc1ccc(Br)cc1CNC(=O)CN1C(=O)C(c2ccccc2)Oc2cccnc21 (stereo unspecified)	6.2	-5.0	0.1	-10.8	-0.6	59.0*	66.7*
N#Cc1c(N)[nH]c2ccc(Sc3ccccc3)cc12	0.5	1.6	-1.3	11.2	2.4	41.2*	40.1	ATG4B confirm=67.7*
COc1cccc(N2C(=O)CN(Cc3cc(OC)c(OC)c(OC)c3)C2=S)c1	-3.2	-0.3	-0.4	3.2	-2.8	-0.8	.
O=c1cc(-c2ccc(Cl)cc2)[nH][nH]1	-1.9	12.9	4.2	12.6	0.9	-0.8	.
COC(=O)c1ccc(Cn2cnc3c(N)ncnc32)cc1	-2.9	3.2	-0.1	1.2	1.0	1.5	.
Cc1ccc(S(=O)(=O)N(C)[C@H]2C[C@H]3c4cc(-c5ccccc5C)ccc4CCN3C[C@H]2[C@H](C)O)cc1	.	-1.8	0.1	4.3	0.7	.	.
S=C(NCc1ccccc1)NCC1COc2ccccc2O1 (stereo unspecified)	3.4	-2.6	-0.9	0.5	-2.9	52.8*	61.1*
O=C(Nc1ccc(Cl)cc1)O[C@@H]1CC[C@@]23CCCN2C(=O)CCC[C@H]3C1	.	-1.1	-3.1	.	3.0	.	.
O=C(OCc1cn(Cc2cc(F)ccc2F)nn1)N1CCOCC1	.	-4.2	0.6	3.8	3.5	.	.
Cc1ccc(Cn2nnc3c2-c2ccccc2S(=O)(=O)N(C(C)(C)C)C3)cc1	.	0.7	-3.5	-0.6	-3.3	.	.
COc1ccccc1C(=O)Oc1ccc(C(C)(C)C)cc1	5.3	0.9	-0.9	-7.5	2.2	42.4*	50.3*
O=C(C1CCC1)n1ccc2ccc(-c3ccc4ccn(Cc5ccccc5)c4c3)cc21	.	2.6	0.0	6.0	0.5	.	.
CCOc1ccccc1NC(=O)c1cc(C(=O)c2cc(Br)ccc2O)coc1=N	-2.6	0.0	0.3	21.3	-1.1	55.8*	56.8*
O=C(O)COc1ccc(-c2nc(-c3ccccc3)c(-c3ccccc3)[nH]2)cc1	0.0	7.9	-2.4	26.3	0.8	47.8*	59.0*
COCC(C)OC(=O)/C(C#N)=C\c1coc2ccc(C)cc2c1=O (stereo unspecified)	4.8	4.2	45.0*	-2.6	-2.0	61.8*	49.0
O=C(c1ccccc1)N1CCc2ccccc21	-4.0	1.6	-0.9	-1.7	5.5	6.2	.
SMILES	CSN inh	LEDGF integ inh	UHRF1 MBD2 ctr	rCAG binder	MBD2 inh	ATG4B inh	PLA2 ctr	others
CCOC(=O)CSc1nc2ccccc2c(=O)n1CC(C)C	14.2	5.5	1.5	-8.1	-1.8	57.4*	56.4*
COC(=O)[C@H](CC(C)C)N(CCCc1cn(CC2CCCCC2)nn1)S(=O)(=O)c1ccccc1Br	.	-5.0	-0.8	3.6	3.0	.	.
Cc1ccc(C(=O)c2c(NC(=O)c3ccccc3C)sc(C)c2C)cc1	1.9	0.2	2.3	2.3	-1.5	63.2*	49.7
COc1cccc(-n2cc(CN(C)C(=O)C3CCC(=O)N(C4CC4)C3)cn2)c1 (stereo unspecified)	-4.9	-1.1	-1.1	-0.8	-1.0	.	.
Cc1ccc(CSc2nnc(-c3ccccc3)n2Cc2ccco2)cc1	.	-1.1	-2.1	1.8	-1.4	.	.
O=C(Cc1cc(=O)oc2cc(O)ccc12)N[C@@H](Cc1c[nH]c2ccccc12)C(=O)O	-0.5	-4.9	-0.4	5.2	-0.2	0.2	.
CC(C)c1ccc(NC2CCCN(C(=O)c3ccc4nccnc4c3)C2)cc1 (stereo unspecified)	-1.8	-2.3	-0.5	-6.4	6.9	32.1	.
O=C(CSc1nnc(CCc2ccccc2)n1-c1ccc(Cl)cc1)c1ccccc1	1.4	3.8	4.7	-2.0	2.7	58.4*	60.8*
CCc1ccccc1OCC(=O)Nc1cc(S(=O)(=O)N(CC)CC)ccc1N1CCOCC1	-2.9	6.2	0.8	0.1	3.5	54.2*	92.1*
C=CCC[C@@H](Cc1ccc(F)cc1)C(=O)OC[C@@H](NC(=O)[C@@H](CC=C)CC(=O)N(CCO)Cc1ccccc1)c1ccccc1	-7.2	-0.5	0.8	5.8	-0.1	25.0	.
Nc1c(S(=O)(=O)O)cc(NC(=O)c2ccccc2)c2c1C(=O)c1ccccc1C2=O	-4.6	.	.	.	.	75.8*	68.4*
Cc1cccc(CSc2nnc(-c3cccs3)n2Cc2ccco2)c1	-0.5	-0.3	-1.0	-5.2	1.5	67.7*	67.0*
COC(=O)[C@]12C[C@H](CC(=O)NCc3cccc(C(F)(F)F)c3)C(=O)N(CCC3=CCCCC3)C1=C[C@H](C1CCCC1)O[C@@H]2C	.	-1.4	-1.2	3.0	-2.5	.	.
COC(=O)[C@H](Cc1ccccc1)N(Cc1cn(Cc2ccccc2)nn1)S(=O)(=O)c1ccccc1Br	.	-2.0	3.5	6.6	2.9	.	.
Cc1cc(NC(=O)CSc2nc(-c3ccc(Br)cc3)nc3c2c(=O)n(C)c(=O)n3C)no1	-0.9	.	.	.	.	7.6	.
COC(=O)C[C@@H]1CC[C@H]2[C@@H](COc3ccc(NC(=O)Nc4ccc(C)cc4)cc3C(=O)N2C)O1	.	0.6	3.4	1.2	-1.2	.	.
